Test results reported in ChEMBL document CHEMBL1150387, “Development and experimental validation of a docking strategy for the generation of kinase-targeted libraries” (J Med Chem, 2008).

How the values were obtained:
[1] = target: Mitogen-activated protein kinase 1 (Homo sapiens) (UniProt P28482); test: Inhibition of ERK2 at 10 uM by HTRF assay relative to control
Procedure, shortened: (§1)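 HTRF kinase assay, one panel of kinases. Inhibitor stock 50 µM in 100% DMSO; tested at 10 µM. ATP and substrate at final levels near Km. Final buffer: 50 mM Hepes/NaOH pH 7.4, 40 µM Na3VO4, 0.005% Tween-20, 1 mM DTT, MnCl2 or MgCl2 at kinase-dependent levels. Started by adding ATP/substrate. Reaction run at room temperature, time varied by kinase. Detection mix in 50 mM Hepes pH 7.4, 0.1% BSA, 150 mM KF, incubated ≥1 h at room temperature. Activity expressed as % of uninhibited control; n=2.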

[2] = target: Calcium/calmodulin-dependent protein kinase type II subunit alpha (Homo sapiens) (UniProt Q9UQM7); test: Inhibition of CaMK2alpha at 10 uM by HTRF assay relative to control; procedure, shortened: as §1
Chain of Calcium/calmodulin-dependent protein kinase type II subunit alpha (Homo sapiens) (Q9UQM7 whole entry): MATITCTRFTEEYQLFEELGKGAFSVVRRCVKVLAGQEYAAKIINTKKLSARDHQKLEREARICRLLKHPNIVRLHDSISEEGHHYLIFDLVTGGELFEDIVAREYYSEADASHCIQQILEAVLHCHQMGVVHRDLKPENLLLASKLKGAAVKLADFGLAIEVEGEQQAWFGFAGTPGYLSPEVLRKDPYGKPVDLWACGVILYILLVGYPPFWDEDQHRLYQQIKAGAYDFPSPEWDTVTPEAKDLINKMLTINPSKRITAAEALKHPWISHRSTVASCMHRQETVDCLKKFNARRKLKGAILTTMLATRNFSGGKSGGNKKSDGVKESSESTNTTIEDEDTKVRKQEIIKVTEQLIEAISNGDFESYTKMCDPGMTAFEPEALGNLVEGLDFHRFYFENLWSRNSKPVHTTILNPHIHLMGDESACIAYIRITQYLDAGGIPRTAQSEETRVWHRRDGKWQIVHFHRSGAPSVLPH

[3] = target: Fibroblast growth factor receptor 1 (Homo sapiens) (UniProt P11362); test: Inhibition of FGFR1 at 10 uM by HTRF assay relative to control; procedure, shortened: as §1
Chain of Fibroblast growth factor receptor 1 (Homo sapiens) (P11362 22-822 limits assumed): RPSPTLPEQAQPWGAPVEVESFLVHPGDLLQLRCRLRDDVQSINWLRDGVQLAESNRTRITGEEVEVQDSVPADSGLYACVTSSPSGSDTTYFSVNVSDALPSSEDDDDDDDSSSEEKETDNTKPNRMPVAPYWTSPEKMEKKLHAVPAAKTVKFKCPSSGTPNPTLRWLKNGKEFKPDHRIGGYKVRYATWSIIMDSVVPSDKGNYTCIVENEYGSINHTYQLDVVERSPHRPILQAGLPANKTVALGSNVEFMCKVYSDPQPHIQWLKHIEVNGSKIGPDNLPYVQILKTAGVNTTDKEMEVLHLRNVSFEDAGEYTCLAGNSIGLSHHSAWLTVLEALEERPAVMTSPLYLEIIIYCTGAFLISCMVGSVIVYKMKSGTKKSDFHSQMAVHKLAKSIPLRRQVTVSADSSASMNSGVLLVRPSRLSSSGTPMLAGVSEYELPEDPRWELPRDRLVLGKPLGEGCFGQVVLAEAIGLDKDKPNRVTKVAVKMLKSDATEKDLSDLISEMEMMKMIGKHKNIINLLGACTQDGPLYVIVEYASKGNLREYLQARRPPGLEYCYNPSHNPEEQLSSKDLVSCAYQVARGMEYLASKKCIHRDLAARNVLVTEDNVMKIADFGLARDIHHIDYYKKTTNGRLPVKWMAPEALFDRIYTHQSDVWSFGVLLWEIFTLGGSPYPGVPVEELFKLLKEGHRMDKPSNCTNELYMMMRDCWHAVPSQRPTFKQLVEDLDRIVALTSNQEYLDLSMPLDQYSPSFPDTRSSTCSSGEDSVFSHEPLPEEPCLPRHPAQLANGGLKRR

[4] = target: T1, Inhibitor of nuclear factor kappa-B kinase subunit beta (Homo sapiens) (UniProt O14920); test: Inhibition of IKK-beta at 10 uM by HTRF assay relative to control; procedure, shortened: as §1
T1 sequence (whole entry): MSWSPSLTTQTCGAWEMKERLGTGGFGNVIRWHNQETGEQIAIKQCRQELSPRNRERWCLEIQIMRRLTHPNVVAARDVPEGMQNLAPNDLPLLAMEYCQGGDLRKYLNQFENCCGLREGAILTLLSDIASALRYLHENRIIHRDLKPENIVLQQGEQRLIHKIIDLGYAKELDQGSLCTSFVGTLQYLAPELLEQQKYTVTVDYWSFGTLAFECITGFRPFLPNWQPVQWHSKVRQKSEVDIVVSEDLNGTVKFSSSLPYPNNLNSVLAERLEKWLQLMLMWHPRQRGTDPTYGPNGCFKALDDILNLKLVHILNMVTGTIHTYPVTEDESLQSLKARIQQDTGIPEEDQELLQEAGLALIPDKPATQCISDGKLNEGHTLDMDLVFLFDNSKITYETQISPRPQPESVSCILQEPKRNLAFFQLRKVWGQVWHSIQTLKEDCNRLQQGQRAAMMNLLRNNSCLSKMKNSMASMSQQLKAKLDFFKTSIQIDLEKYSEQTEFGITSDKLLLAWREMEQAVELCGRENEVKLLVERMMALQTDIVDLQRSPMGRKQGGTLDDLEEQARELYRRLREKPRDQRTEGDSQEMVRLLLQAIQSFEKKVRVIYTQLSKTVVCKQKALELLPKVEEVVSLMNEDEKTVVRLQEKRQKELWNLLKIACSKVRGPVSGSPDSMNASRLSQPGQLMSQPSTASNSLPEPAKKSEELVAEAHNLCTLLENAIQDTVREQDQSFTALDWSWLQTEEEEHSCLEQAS

[5] = target: Protein-tyrosine kinase 6 (Homo sapiens) (UniProt Q13882); test: Inhibition of Brk at 10 uM by HTRF assay relative to control; procedure, shortened: as §1
Chain of Protein-tyrosine kinase 6 (Homo sapiens) (Q13882 whole entry, looked up): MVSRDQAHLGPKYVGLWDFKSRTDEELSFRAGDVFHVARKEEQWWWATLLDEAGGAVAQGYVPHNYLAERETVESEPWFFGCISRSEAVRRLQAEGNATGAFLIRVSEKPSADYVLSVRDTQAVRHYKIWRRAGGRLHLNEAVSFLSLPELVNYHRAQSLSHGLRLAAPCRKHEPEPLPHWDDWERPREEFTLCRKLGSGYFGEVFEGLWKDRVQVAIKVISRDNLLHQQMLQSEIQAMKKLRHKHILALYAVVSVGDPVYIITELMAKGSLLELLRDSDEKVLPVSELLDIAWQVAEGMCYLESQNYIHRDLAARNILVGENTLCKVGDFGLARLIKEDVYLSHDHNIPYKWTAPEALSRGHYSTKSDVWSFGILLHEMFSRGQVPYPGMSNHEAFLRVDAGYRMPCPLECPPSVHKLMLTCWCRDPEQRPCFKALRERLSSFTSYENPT

[6] = target: Protein kinase C alpha type (Homo sapiens) (UniProt P17252); test: Inhibition of PKCalpha at 10 uM by HTRF assay relative to control; procedure, shortened: as §1
[7] = target: Receptor-type tyrosine-protein kinase FLT3 (Homo sapiens) (UniProt P36888); test: Inhibition of FLT3 at 10 uM by HTRF assay relative to control; procedure, shortened: as §1
Chain of Receptor-type tyrosine-protein kinase FLT3 (Homo sapiens) (P36888 whole entry): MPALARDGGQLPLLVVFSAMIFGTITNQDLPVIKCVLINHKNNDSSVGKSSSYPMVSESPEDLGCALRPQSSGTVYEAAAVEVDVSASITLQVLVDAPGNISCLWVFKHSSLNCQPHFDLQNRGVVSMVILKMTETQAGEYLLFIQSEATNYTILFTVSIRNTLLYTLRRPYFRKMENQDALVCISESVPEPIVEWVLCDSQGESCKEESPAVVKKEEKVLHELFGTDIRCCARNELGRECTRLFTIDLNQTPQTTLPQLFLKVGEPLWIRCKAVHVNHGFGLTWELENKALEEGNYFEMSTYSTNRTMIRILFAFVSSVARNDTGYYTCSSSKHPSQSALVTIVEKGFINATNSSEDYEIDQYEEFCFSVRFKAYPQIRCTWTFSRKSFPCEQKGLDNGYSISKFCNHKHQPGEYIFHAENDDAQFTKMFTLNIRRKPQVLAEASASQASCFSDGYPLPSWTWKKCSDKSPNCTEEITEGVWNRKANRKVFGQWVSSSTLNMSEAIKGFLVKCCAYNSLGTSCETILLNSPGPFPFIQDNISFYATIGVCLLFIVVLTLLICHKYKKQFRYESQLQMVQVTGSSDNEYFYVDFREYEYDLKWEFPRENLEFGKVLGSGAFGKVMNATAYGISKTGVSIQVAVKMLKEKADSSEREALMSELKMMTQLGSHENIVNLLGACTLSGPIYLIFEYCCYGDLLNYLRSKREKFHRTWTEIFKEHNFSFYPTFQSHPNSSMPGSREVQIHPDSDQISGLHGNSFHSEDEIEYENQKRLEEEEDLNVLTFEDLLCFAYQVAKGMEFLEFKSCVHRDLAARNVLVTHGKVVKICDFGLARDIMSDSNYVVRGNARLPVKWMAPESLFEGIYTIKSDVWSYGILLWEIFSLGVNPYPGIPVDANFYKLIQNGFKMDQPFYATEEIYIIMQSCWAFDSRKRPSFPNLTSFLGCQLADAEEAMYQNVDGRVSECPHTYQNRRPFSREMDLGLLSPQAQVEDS

[8] = target: Platelet-derived growth factor receptor beta (Homo sapiens) (UniProt P09619); test: Inhibition of PDGFRbeta at 10 uM by HTRF assay relative to control; procedure, shortened: as §1
[9] = Inhibition of IRK at 10 uM by HTRF assay relative to control; procedure, shortened: as §1
[10] = target: Protein kinase C gamma type (Homo sapiens) (UniProt P05129); test: Inhibition of PKCgamma at 10 uM by HTRF assay relative to control; procedure, shortened: as §1
[11] = target: Ribosomal protein S6 kinase beta-1 (Homo sapiens) (UniProt P23443); test: Inhibition of p70S6K at 10 uM by HTRF assay relative to control; procedure, shortened: as §1
Chain of Ribosomal protein S6 kinase beta-1 (Homo sapiens) (P23443 whole entry, looked up): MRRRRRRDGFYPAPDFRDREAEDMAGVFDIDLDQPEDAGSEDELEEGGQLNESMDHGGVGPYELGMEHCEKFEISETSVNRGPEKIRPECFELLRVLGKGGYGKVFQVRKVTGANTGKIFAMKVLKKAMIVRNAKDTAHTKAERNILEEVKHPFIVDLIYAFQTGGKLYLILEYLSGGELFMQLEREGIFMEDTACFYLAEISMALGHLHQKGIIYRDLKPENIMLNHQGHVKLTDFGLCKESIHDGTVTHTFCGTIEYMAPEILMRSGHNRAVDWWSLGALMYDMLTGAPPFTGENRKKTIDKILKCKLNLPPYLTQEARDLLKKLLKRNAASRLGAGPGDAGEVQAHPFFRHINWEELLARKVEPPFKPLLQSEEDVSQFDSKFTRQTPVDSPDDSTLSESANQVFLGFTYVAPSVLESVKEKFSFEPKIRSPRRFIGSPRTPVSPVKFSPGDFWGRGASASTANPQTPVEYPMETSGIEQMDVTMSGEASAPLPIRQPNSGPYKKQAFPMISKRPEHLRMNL

[12] = target: 3-phosphoinositide-dependent protein kinase 1 (Homo sapiens) (UniProt O15530); test: Inhibition of PDK1 at 10 uM by HTRF assay relative to control
Chain of 3-phosphoinositide-dependent protein kinase 1 (Homo sapiens) (O15530 whole entry, looked up): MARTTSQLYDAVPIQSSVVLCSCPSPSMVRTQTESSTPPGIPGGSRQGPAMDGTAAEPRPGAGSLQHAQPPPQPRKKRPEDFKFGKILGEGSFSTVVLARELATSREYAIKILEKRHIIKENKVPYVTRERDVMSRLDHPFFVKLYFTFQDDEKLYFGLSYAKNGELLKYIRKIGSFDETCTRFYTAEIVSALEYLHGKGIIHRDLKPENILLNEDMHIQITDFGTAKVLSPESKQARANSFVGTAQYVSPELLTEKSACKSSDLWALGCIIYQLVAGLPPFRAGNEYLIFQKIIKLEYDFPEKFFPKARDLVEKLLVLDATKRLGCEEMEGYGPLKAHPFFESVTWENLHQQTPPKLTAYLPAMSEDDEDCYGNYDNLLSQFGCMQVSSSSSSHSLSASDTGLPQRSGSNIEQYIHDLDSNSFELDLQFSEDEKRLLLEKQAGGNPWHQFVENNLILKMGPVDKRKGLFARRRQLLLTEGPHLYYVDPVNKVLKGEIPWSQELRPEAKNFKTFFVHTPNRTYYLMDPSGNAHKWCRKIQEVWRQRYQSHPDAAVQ

[13] = target: Tyrosine-protein kinase Lck (Homo sapiens) (UniProt P06239); test: Inhibition of Lck at 10 uM by HTRF assay relative to control; procedure, shortened: as §1
Chain of Tyrosine-protein kinase Lck (Homo sapiens) (P06239 2-509 limits assumed): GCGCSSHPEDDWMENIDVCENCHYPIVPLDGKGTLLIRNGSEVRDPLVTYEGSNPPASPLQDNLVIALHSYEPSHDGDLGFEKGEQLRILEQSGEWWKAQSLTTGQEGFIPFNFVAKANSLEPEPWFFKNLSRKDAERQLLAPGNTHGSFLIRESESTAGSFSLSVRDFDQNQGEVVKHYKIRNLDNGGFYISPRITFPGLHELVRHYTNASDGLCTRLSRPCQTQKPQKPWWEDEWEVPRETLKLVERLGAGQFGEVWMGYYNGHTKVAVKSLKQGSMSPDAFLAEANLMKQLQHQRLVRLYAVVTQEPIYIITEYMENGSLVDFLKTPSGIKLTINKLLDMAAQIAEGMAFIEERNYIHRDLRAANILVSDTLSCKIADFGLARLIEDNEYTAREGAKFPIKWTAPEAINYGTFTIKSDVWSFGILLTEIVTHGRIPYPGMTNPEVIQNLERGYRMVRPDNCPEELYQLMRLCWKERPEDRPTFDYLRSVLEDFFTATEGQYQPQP

[14] = target: T2, Ephrin type-B receptor 4 (Homo sapiens) (UniProt P54760); test: Inhibition of EphB4 at 10 uM by HTRF assay relative to control; procedure, shortened: as §1
T2 sequence (whole entry): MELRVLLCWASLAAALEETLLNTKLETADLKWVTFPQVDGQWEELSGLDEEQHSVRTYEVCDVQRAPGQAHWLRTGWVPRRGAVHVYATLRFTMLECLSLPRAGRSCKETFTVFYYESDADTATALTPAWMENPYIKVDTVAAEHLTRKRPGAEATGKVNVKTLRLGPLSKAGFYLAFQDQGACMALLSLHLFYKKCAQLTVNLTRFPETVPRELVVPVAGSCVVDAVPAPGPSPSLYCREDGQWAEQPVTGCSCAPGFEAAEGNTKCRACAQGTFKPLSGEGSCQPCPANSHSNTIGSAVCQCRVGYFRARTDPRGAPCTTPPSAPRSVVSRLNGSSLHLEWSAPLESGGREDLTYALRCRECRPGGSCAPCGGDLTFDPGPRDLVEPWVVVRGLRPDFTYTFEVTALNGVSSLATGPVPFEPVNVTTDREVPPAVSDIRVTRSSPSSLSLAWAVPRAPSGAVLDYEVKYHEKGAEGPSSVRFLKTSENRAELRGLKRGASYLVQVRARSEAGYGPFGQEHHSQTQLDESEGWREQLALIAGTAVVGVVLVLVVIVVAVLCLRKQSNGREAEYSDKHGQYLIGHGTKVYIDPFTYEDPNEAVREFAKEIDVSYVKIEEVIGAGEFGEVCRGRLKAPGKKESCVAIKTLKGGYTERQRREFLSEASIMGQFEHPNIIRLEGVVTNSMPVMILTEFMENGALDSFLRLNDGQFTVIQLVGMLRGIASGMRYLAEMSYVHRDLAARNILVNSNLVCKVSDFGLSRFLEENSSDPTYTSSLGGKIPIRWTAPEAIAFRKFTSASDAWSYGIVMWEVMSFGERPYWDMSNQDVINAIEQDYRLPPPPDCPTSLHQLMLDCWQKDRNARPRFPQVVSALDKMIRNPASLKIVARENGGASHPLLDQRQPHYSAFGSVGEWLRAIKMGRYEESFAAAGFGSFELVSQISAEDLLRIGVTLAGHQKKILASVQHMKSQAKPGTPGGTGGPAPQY

[15] = target: Ribosomal protein S6 kinase alpha-3 (Homo sapiens) (UniProt P51812); test: Inhibition of RSK2 at 10 uM by HTRF assay relative to control; procedure, shortened: as §1
[16] = Inhibition of PKA at 10 uM by HTRF assay relative to control; procedure, shortened: as §1

Compound | inhibition [1] [%] | inhibition [2] [%] | inhibition [3] [%] | inhibition [4] [%] | inhibition [5] [%] | inhibition [6] [%] | inhibition [7] [%] | inhibition [8] [%] | inhibition [9] [%] | inhibition [10] [%] | inhibition [11] [%] | inhibition [12] [%] | inhibition [13] [%] | inhibition [14] [%] | inhibition [15] [%] | inhibition [16] [%]
Clc1ccc2sc(CN3CCN(c4ncnc5c4CN(Cc4ccccc4)CC5)CC3)cc2c1 | 0 | 0 | 6 | 10 | 2 | 8 | 0 | 5 | 7 | 2 | 11 | 3 | 0 | 0 | 5 | 0
O=C(c1nc(SCc2ccc(Cl)cc2)n2ccccc12)N1CCN(c2cc(Nc3cccc(Br)c3)ncn2)CC1 | 1 | 0 | 14 | 1 | 24 | 0 | 0 | 10 | 0 | 4 | 6 | 0 | 0 | 0 | 0 | 1
CN(C)CC(C)(C)CNC(=O)c1cccc(Nc2nccc(Nc3ccc4ncsc4c3)n2)c1 | 13 | 34 | 86 | 52 | 97 | 0 | 99 | 99 | 87 | 79 | 18 | 0 | 100 | 18 | 17 | 12
O=C(CN1CCN(c2ncnc3c2CN(Cc2ccccc2)CC3)CC1)Nc1cc(F)ccc1F | 0 | 0 | 0 | 0 | 9 | 4 | 0 | 5 | 0 | 0 | 8 | 0 | 0 | 0 | 0 | 0
Cc1cccc(Oc2ccnc(N3CCN(C(=O)c4c(C)noc4C)CC3)n2)c1 | 0 | 0 | 5 | 3 | 2 | 0 | 0 | 5 | 0 | 3 | 5 | 0 | 0 | 0 | 0 | 2
Cc1cccc(CN2CCN(c3cc(N(C)c4cccc(C)c4)ncn3)CC2)c1 | 8 | 0 | 5 | 1 | 7 | 3 | 0 | 6 | 0 | 2 | 10 | 3 | 0 | 0 | 0 | 0
O=C(NCc1ccncc1)c1cccc(Nc2cc(Nc3cccc(Br)c3)ncn2)c1 | 0 | 0 | 0 | 4 | 10 | 2 | 35 | 26 | 0 | 0 | 16 | 4 | 32 | 0 | 5 | 0
COC(=O)C(CO)NC(=O)[C@@H]1CCCN1c1nccc(Oc2cccc(C)c2)n1 (some centres undefined) | 1 | 0 | 0 | 1 | 13 | 0 | 0 | 0 | 0 | 4 | 5 | 0 | 0 | 0 | 0 | 0
Nc1nc(N2CCOCC2)cc(N2CCC(C(=O)NCc3cccs3)CC2)n1 | 0 | 0 | 11 | 5 | 15 | 0 | 0 | 8 | 0 | 0 | 7 | 0 | 0 | 0 | 0 | 0
Cc1cccc(Oc2ccnc(N3CCC[C@H]3C(=O)NCCCn3ccnc3)n2)c1 | 0 | 0 | 1 | 2 | 0 | 0 | 0 | 7 | 1 | 1 | 7 | 1 | 0 | 0 | 0 | 0
Cc1cccc(Oc2ccnc(N3CCN(CC(=O)Nc4cccc5c4CCCC5)CC3)n2)c1 | 6 | 0 | 0 | 0 | 0 | 3 | 0 | 6 | 0 | 5 | 14 | 0 | 0 | 0 | 0 | 5
CN(CCc1ccccn1)C(=O)c1cccc(Nc2nccc(Nc3ccc4ncsc4c3)n2)c1 | 0 | 0 | 80 | 36 | 78 | 5 | 98 | 91 | 34 | 27 | 19 | 0 | 37 | 17 | 35 | 1
Nc1nc(Nc2ccc3ncsc3c2)cc(N2CCC[C@H]2C(=O)N[C@@H](CO)c2ccccc2)n1 | 0 | 0 | 7 | 4 | 4 | 0 | 0 | 6 | 1 | 1 | 5 | 2 | 0 | 0 | 0 | 1
CN(C)c1ccc(C(=O)N2CCN(c3ncnc4c3CN(Cc3ccccc3)CC4)CC2)c2ccccc12 | 8 | 0 | 19 | 1 | 0 | 0 | 0 | 4 | 0 | 4 | 3 | 0 | 0 | 0 | 0 | 0
